Results: ChEMBL document CHEMBL5136970, “Influence of ring size in conformationally restricted ring I analogs of paromomycin on antiribosomal and antibacterial activity” (RSC Med Chem, 2021)
Values after ≈ are worked out from the molar mass of the structure shown.

Experiments:
Bacterial 70S ribosome = assay: Inhibition of Mycobacterium smegmatis wild type ribosomes assessed as inhibition of translation activity using Firefly luciferase mRNA reporter based luminescence analysis; assay type: subcellular, Mycolicibacterium smegmatis
Outline: (§1)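 Cell-free ribosomal translation inhibition with IC50 reported in μM. Values were determined in duplicate or more, except for a few compounds in the mitochondrial hybrid assays, where limited material allowed fewer runs.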

[1] = Inhibition of human mitochondrial ribosome Mit 13 hybridized with Mycobacterium smegmatis ribosome assessed as inhibition of translation activity using Firefly luciferase mRNA reporter based luminescence analysis
Outline: (§2)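 Cell-free ribosomal translation assay. IC50 reported in μM ± STD, determined in duplicate or more, with fewer replicates for a few compounds where material was limited.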

[2] = Inhibition of human mitochondrial ribosome Mit 13 A1555G mutant hybridized with Mycobacterium smegmatis ribosome assessed as inhibition of translation activity using Firefly luciferase mRNA reporter based luminescence analysis; outline: as §1
[3] = Selectivity ratio of IC50 for inhibition of human mitochondrial ribosome Mit 13 hybridized with Mycobacterium smegmatis ribosome to IC50 for inhibition of Mycobacterium smegmatis wild type ribosomes
[4] = Selectivity ratio of IC50 for inhibition of human mitochondrial ribosome Mit 13 A1555G mutant hybridized with Mycobacterium smegmatis ribosomes to IC50 for inhibition of Mycobacterium smegmatis wild type ribosomes
Staphylococcus aureus = assay: Antibacterial activity against methicillin-resistant Staphylococcus aureus AG038; assay type: functional
Escherichia coli = assay: Antibacterial activity against Escherichia coli AG001; assay type: functional
Acinetobacter baumannii = assay: Antibacterial activity against Acinetobacter baumannii AG225; assay type: functional
Klebsiella pneumoniae = assay: Antibacterial activity against Klebsiella pneumoniae AG215; assay type: functional
Enterobacter cloacae = assay: Antibacterial activity against Enterobacter cloacae AG290; assay type: functional
Pseudomonas aeruginosa = assay: Antibacterial activity against Pseudomonas aeruginosa AG031; assay type: functional
[5] = Inhibition of human cytoplasmic ribosome Cyt 14 hybridized with Mycobacterium smegmatis ribosome assessed as inhibition of translation activity using Firefly luciferase mRNA reporter based luminescence analysis; outline: as §2
[6] = Selectivity ratio of IC50 for inhibition of human cytoplasmic ribosome Cyt 14 hybridized with Mycobacterium smegmatis ribosomes to IC50 for inhibition of Mycobacterium smegmatis wild type ribosomes

| Structure (SMILES) | IC50 (Bacterial 70S ribosome) | IC50 [1] | IC50 [2] | Ratio IC50 [3] | Ratio IC50 [4] | MIC (Staphylococcus aureus) | MIC (Escherichia coli) | MIC (Acinetobacter baumannii) | MIC (Klebsiella pneumoniae) | MIC (Enterobacter cloacae) | MIC (Pseudomonas aeruginosa) | IC50 [5] | Ratio IC50 [6] |
| --- | --- | --- | --- | --- | --- | --- | --- | --- | --- | --- | --- | --- | --- |
| NC[C@@H]1O[C@H](O[C@H]2[C@@H](O)[C@H](O[C@@H]3[C@@H](O)[C@H](N)C[C@H](N)[C@H]3O[C@H]3O[C@H]4[C@@H](OCCC[C@H]4O)[C@H](O)[C@H]3N)O[C@@H]2CO)[C@H](N)[C@@H](O)[C@@H]1O | 1.5 µM | 514 µM | 545 µM | 342 | 363 | 32 µg/mL (≈ 48.8 µM) | 64 µg/mL (≈ 97.6 µM) | 32 µg/mL (≈ 48.8 µM) | 32 µg/mL (≈ 48.8 µM) | 32 µg/mL (≈ 48.8 µM) | > 128 µg/mL | – | – |
| NC[C@@H]1O[C@H](O[C@H]2[C@@H](O)[C@H](O[C@@H]3[C@@H](O)[C@H](N)C[C@H](N)[C@H]3O[C@H]3O[C@H](CO)[C@@H](O)[C@H](O)[C@H]3N)O[C@@H]2CO)[C@H](N)[C@@H](O)[C@@H]1O [PAROMOMYCIN] | 0.033 µM | 131 µM | 12 µM | 3970 | 364 | 2 µg/mL (≈ 3.25 µM) | 2 µg/mL (≈ 3.25 µM) | 2 µg/mL (≈ 3.25 µM) | 1 µg/mL (≈ 1.62 µM) | 2 µg/mL (≈ 3.25 µM) | > 128 µg/mL | 37 µM | 1120 |
| C[C@@H]1C[C@H](O)[C@H]2O[C@H](O[C@H]3[C@H](O[C@@H]4O[C@H](CO)[C@@H](O[C@H]5O[C@@H](CN)[C@@H](O)[C@H](O)[C@H]5N)[C@H]4O)[C@@H](O)[C@H](N)C[C@@H]3N)[C@H](N)[C@@H](O)[C@@H]2O1 | 0.063 µM | 250 µM | 20 µM | 3970 | 317 | 4 µg/mL (≈ 6.1 µM) | 4 µg/mL (≈ 6.1 µM) | 4 µg/mL (≈ 6.1 µM) | 2 µg/mL (≈ 3.05 µM) | 2 µg/mL (≈ 3.05 µM) | 32 µg/mL (≈ 48.8 µM) | 34 µM | 540 |
| C[C@@H]1C[C@@H](O)[C@H]2O[C@H](O[C@H]3[C@H](O[C@@H]4O[C@H](CO)[C@@H](O[C@H]5O[C@@H](CN)[C@@H](O)[C@H](O)[C@H]5N)[C@H]4O)[C@@H](O)[C@H](N)C[C@@H]3N)[C@H](N)[C@@H](O)[C@@H]2O1 | 0.89 µM | 372 µM | 327 µM | 418 | 367 | 32 µg/mL (≈ 48.8 µM) | 32 µg/mL (≈ 48.8 µM) | 32 µg/mL (≈ 48.8 µM) | 16 µg/mL (≈ 24.4 µM) | 32 µg/mL (≈ 48.8 µM) | > 128 µg/mL | 266 µM | 299 |
| NC[C@@H]1O[C@H](O[C@H]2[C@@H](O)[C@H](O[C@@H]3[C@@H](O)[C@H](N)C[C@H](N)[C@H]3O[C@H]3O[C@H]4[C@@H](OCC[C@@H]4O)[C@H](O)[C@H]3N)O[C@@H]2CO)[C@H](N)[C@@H](O)[C@@H]1O | 0.12 µM | 231 µM | 132 µM | 1920 | 1100 | 2 µg/mL (≈ 3.12 µM) | 8 µg/mL (≈ 12.5 µM) | 8 µg/mL (≈ 12.5 µM) | 4 µg/mL (≈ 6.23 µM) | 4 µg/mL (≈ 6.23 µM) | > 128 µg/mL | 120 µM | 1000 |
| NC[C@@H]1O[C@H](O[C@H]2[C@@H](O)[C@H](O[C@@H]3[C@@H](O)[C@H](N)C[C@H](N)[C@H]3O[C@H]3O[C@H]4[C@@H](OC[C@H]4O)[C@H](O)[C@H]3N)O[C@@H]2CO)[C@H](N)[C@@H](O)[C@@H]1O | 0.2 µM | 131 µM | 117 µM | 655 | 585 | 8 µg/mL (≈ 12.7 µM) | 16 µg/mL (≈ 25.5 µM) | 8 µg/mL (≈ 12.7 µM) | 4 µg/mL (≈ 6.37 µM) | 8 µg/mL (≈ 12.7 µM) | > 64 µg/mL | 276 µM | 1380 |
| NC[C@@H]1O[C@H](O[C@H]2[C@@H](O)[C@H](O[C@@H]3[C@@H](O)[C@H](N)C[C@H](N)[C@H]3O[C@H]3O[C@H]4[C@@H](OC[C@@H]4O)[C@H](O)[C@H]3N)O[C@@H]2CO)[C@H](N)[C@@H](O)[C@@H]1O | 0.13 µM | 151 µM | – | 943 | – | 16 µg/mL (≈ 25.5 µM) | 32 µg/mL (≈ 51 µM) | 32 µg/mL (≈ 51 µM) | 16 µg/mL (≈ 25.5 µM) | 32 µg/mL (≈ 51 µM) | > 128 µg/mL | 40 µM | 250 |
| NC[C@@H]1O[C@H](O[C@H]2[C@@H](O)[C@H](O[C@@H]3[C@@H](O)[C@H](N)C[C@H](N)[C@H]3O[C@H]3O[C@H]4[C@@H](OCCC[C@@H]4O)[C@H](O)[C@H]3N)O[C@@H]2CO)[C@H](N)[C@@H](O)[C@@H]1O | 0.071 µM | 243 µM | 42 µM | 3420 | 592 | 2 µg/mL (≈ 3.05 µM) | 4 µg/mL (≈ 6.1 µM) | 4 µg/mL (≈ 6.1 µM) | 2 µg/mL (≈ 3.05 µM) | 2 µg/mL (≈ 3.05 µM) | 64 µg/mL (≈ 97.6 µM) | 56 µM | 789 |
| NC[C@@H]1O[C@H](O[C@H]2[C@@H](O)[C@H](O[C@@H]3[C@@H](O)[C@H](N)C[C@H](N)[C@H]3O[C@H]3O[C@H]4[C@@H](OCC[C@H]4O)[C@H](O)[C@H]3N)O[C@@H]2CO)[C@H](N)[C@@H](O)[C@@H]1O | 3.3 µM | 554 µM | 602 µM | 168 | 182 | 32 µg/mL (≈ 49.9 µM) | 128 µg/mL (≈ 199 µM) | 64 µg/mL (≈ 99.7 µM) | 64 µg/mL (≈ 99.7 µM) | 64 µg/mL (≈ 99.7 µM) | > 128 µg/mL | 557 µM | 169 |
